Assay results reported in ChEMBL document CHEMBL1129571 (J Med Chem, 1996).

How the values were obtained:
[1] = molecular target: Aldo-keto reductase family 1 member B1 (Rattus norvegicus) (UniProt P07943); assay: In vitro inhibitory activity against partially purified rat lens Aldose reductase at a dose of 5e-7M
Procedure, shortened: (§1)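 Rat lens AR partially purified from male Wister rat lenses: homogenized in 10 mM phosphate pH 7.0 with 5 mM 2-mercaptoethanol and 1 mM EDTA, then 30–80% ammonium sulfate cut, dialyzed. NADPH decrease followed at 340 nm.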

[2] = molecular target: Aldo-keto reductase family 1 member A1 (Rattus norvegicus, UniProt P51635); assay: In vitro inhibitory activity against rat kidney Aldehyde reductase
Chain of Aldo-keto reductase family 1 member A1 (P51635 whole entry, looked up): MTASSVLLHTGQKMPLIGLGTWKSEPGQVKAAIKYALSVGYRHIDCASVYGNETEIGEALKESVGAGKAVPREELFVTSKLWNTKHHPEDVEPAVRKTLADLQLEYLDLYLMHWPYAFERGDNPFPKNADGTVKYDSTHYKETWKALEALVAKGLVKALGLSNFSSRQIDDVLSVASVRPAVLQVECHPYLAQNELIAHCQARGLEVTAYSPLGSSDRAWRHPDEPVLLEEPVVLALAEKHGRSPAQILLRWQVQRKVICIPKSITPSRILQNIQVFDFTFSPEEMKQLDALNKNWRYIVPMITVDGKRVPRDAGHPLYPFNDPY

[3] = molecular target: Aldo-keto reductase family 1 member B1 (Rattus norvegicus, UniProt P07943); assay: In vitro inhibitory activity against rat lens Aldose reductase; procedure, shortened: as §1
[4] = Ratio of AR IC50 and ALR IC50 of rat lens and kidney enzyme; assay type: tissue-based; conditions: Lens of camera-type eye

inhibition [1] [%] | Structure (SMILES) | other results
66 | O=C(O)CN1C(=O)C(=O)N(Cc2ccccc2[N+](=O)[O-])C1=O | 
31 | CCOC(=O)CN1C(=O)C(=O)N(Cc2cccc([N+](=O)[O-])c2)C1=O | 
56 | O=C(O)CN1C(=O)C(=O)N(Cc2ccc(Cl)cc2)C1=O | 
68 | O=C(O)CN1C(=O)C(=O)N(Cc2ccc(Cl)cc2Cl)C1=O | IC50 [2]: 46000 nM; IC50 [3]: 100 nM; Ratio [4]: 460
44 | COc1cccc(CN2C(=O)C(=O)N(CC(=O)O)C2=O)c1 | 
26 | O=C(O)CN1C(=O)C(=O)N(Cc2ccc([N+](=O)[O-])cc2)C1=O | 
47 | O=C(O)CN1C(=O)C(=O)N(CCc2ccc(Br)cc2)C1=O | 
42 | COc1ccc(CCN2C(=O)C(=O)N(CC(=O)O)C2=O)cc1OC | 
16 | O=C(O)CN1C(=O)C(=O)N(CCCc2ccccc2)C1=O | 
17 | O=C(O)CN1C(=O)C(=O)N(Cc2ccccc2)C1=O | 
37 | O=C(O)CN1C(=O)C(=O)N(CCc2ccccc2Cl)C1=O | 
41 | Cc1ccccc1CN1C(=O)C(=O)N(CC(=O)O)C1=O | 
30 | Cc1ccc(CN2C(=O)C(=O)N(CC(=O)O)C2=O)cc1 | 
42 | Cc1ccc(CCN2C(=O)C(=O)N(CC(=O)O)C2=O)cc1 | 
29 | COc1ccc(CN2C(=O)C(=O)N(CC(=O)O)C2=O)cc1OC | 
31 | O=C(O)CN1C(=O)C(=O)N(Cc2cccc(Cl)c2)C1=O | 
25 | O=C(O)CN1C(=O)C(=O)N(CCCCc2ccccc2)C1=O | 
16 | COc1ccccc1CN1C(=O)C(=O)N(CC(=O)O)C1=O | 
36 | O=C(O)CN1C(=O)C(=O)N(CCc2cccc([N+](=O)[O-])c2)C1=O | 
9 | O=C(O)CN1C(=O)C(=O)N(Cc2ccc(F)cc2)C1=O | 
57 | O=C(O)CN1C(=O)C(=O)N(CCc2ccc(Cl)c(Cl)c2)C1=O | 
32 | O=C(O)CN1C(=O)C(=O)N(Cc2ccccc2Cl)C1=O | 
65 | O=C(O)CN1C(=O)C(=O)N(Cc2ccc(Br)cc2)C1=O | 
77 | O=C(O)CN1C(=O)C(=O)N(Cc2ccc(Cl)c(Cl)c2)C1=O | IC50 [2]: > 100000 nM; IC50 [3]: 50 nM; Ratio [4]: > 2000
30 | O=C(O)CN1C(=O)C(=O)N(CCc2ccccc2)C1=O | 
75 | O=C(O)CN1C(=O)C(=O)N(Cc2cccc([N+](=O)[O-])c2)C1=O | 
